Peptide text beside a SMILES is read from it.
Columns and labels:
Format in all cases: biochemical
ERK1 = ERK1 (Homo sapiens, UniProt P27361); test: Radiometric protein kinase assay, ERK1 phosphotransferase activity; details: for % Activity Change 1 μM: peptide 1 μM; for % Activity Change 10 μM: peptide 10 μM; for % Activity Change 50 μM: peptide 50 μM; for ERK1 activity inhibited by % compared to control / % Activity Change 500 μM: peptide 500 μM
Method in brief: (§1)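 Reaction is started with [γ-33P]ATP (250 μM stock, 0.8 μCi), with peptide at six levels (1–500 μM) or 10% DMSO. Run 30°C, 20 min, then spot onto P81 paper, wash in 1% phosphoric acid and scintillation count. Substrate-free blank is subtracted. Duplicates, repeated twice.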

CDK5/p25 = CDK5/p25 (Homo sapiens, UniProt Q00535); test: Radiometric protein kinase assay, CDK5/p25 phosphotransferase activity; details: for % Activity Change 1 μM: peptide 1 μM, negative = inhibition; for % Activity Change 1 μM / % Activity Change 10 μM / % Activity Change 50 μM / % Activity Change 100 μM / % Activity Change 250 μM / % Activity Change 500 μM: vs control without inhibitor, duplicate; for % Activity Change 10 μM: peptide 10 μM; for % Activity Change 50 μM: peptide 50 μM; for % Activity Change 500 μM: peptide 500 μM
Chain of CDK5/p25 (Q00535 whole entry): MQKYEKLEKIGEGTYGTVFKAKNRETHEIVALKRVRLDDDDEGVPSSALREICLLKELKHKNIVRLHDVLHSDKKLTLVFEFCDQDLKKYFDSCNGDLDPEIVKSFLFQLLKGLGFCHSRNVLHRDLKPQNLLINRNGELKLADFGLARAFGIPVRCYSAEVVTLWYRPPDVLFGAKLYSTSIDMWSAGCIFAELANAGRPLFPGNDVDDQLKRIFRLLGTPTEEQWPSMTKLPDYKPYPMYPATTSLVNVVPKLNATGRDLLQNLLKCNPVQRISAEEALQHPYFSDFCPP
Method in brief: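 GST-tagged CDK5/p25 co-expressed in Sf9 cells via baculovirus, 15 nM final, with calf thymus histone H1 (1 mg/ml final) in MOPS pH 7.2 buffer with MgCl2, EGTA, EDTA, DTT. Reaction started with [γ-33P]ATP (250 μM stock, 0.8 μCi) and run 20 min at 30°C. Products were spotted on P81 paper, washed in 1% phosphoric acid and scintillation-counted. No-substrate blank was subtracted. Peptide tested 1–500 μM against 10% DMSO control, two experiments in duplicate.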

CDK5/p35 = CDK5/p35 (Homo sapiens, UniProt Q00535); test: Radiometric protein kinase assay, CDK5/p35 phosphotransferase activity; details: for % Activity Change 1 μM: peptide 1 μM; for % Activity Change 1 μM / % Activity Change 10 μM / % Activity Change 50 μM / % Activity Change 100 μM / % Activity Change 250 μM / % Activity Change 500 μM: duplicate; for % Activity Change 10 μM: peptide 10 μM; for % Activity Change 50 μM: peptide 50 μM; for % Activity Change 500 μM: peptide 500 μM
Chain of CDK5/p35 (Q00535 whole entry): as above

GSK3β = GSK3β (Homo sapiens, UniProt P49841); test: Radiometric protein kinase assay, GSK3β phosphotransferase activity; details: for % Activity Change 1 μM: peptide 1 μM, positive = activation; for % Activity Change 10 μM: peptide 10 μM; for % Activity Change 50 μM: peptide 50 μM; for GSK3β phosphotransferase activity activated by % compared to control / % Activity Change 500 μM: peptide 500 μM
Chain of GSK3β (P49841 whole entry, species assumed): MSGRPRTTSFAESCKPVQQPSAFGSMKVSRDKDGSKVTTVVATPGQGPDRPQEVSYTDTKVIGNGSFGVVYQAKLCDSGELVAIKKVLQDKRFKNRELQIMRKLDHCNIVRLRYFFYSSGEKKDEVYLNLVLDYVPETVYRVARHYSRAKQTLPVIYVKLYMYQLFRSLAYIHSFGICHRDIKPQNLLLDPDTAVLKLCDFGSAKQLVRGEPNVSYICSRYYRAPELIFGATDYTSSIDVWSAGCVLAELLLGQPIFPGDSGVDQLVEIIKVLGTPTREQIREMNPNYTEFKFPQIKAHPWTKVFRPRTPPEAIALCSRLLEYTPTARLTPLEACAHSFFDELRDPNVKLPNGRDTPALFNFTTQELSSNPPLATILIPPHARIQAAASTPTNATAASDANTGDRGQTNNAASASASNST
Method in brief: as §1

Chain of ERK1 (P27361 whole entry, species assumed): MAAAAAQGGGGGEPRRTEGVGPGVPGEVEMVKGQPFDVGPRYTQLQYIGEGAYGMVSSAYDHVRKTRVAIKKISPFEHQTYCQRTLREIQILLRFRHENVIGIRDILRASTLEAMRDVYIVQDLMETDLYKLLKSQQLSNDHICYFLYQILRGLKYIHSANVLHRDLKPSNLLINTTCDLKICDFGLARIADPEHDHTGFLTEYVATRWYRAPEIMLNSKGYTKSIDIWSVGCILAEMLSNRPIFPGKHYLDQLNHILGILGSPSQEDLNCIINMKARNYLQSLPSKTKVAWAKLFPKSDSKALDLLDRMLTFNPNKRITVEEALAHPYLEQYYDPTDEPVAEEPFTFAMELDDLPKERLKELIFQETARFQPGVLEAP

CC[C@H](C)[C@H](NC(=O)[C@H](CCC(N)=O)NC(=O)[C@@H](NC(=O)[C@H](CCSC)NC(=O)[C@H](CCCCN)NC(=O)[C@H](CO)NC(=O)[C@@H](NC(=O)[C@H](CCSC)NC(=O)[C@H](CC(C)C)NC(=O)[C@H](CC(N)=O)NC(=O)[C@@H](NC(=O)[C@@H](NC(=O)[C@H](CO)NC(=O)[C@H](CC(C)C)NC(=O)[C@H](C)NC(=O)[C@H](CCCNC(=N)N)NC(=O)[C@H](CCC(=O)O)NC(=O)[C@H](Cc1ccc(O)cc1)NC(=O)[C@H](Cc1ccccc1)NC(=O)[C@H](C)NC(=O)[C@H](CC(N)=O)NC(=O)[C@@H](N)CCCCN)[C@@H](C)CC)[C@@H](C)CC)[C@@H](C)O)C(C)C)C(=O)N[C@@H](CC(N)=O)C(=O)N[C@H](C(=O)O)C(C)C [p5-MT] (H-KNAFYERALSIINLMTSKMVQINV-OH)
IC50 (ERK1): 425 µM | % Activity Change 1 μM (ERK1; duplicate): 1% | % Activity Change 10 μM (ERK1; duplicate): 0% | % Activity Change 50 μM (ERK1; duplicate): –2% | % Activity Change 250 μM (ERK1; peptide 250 μM, duplicate): –35% | ERK1 activity inhibited by % compared to control (ERK1): 54% | % Activity Change 500 μM (ERK1; duplicate): –54% | IC50 (CDK5/p25): 119 µM | % Activity Change 1 μM (CDK5/p25): 2% | % Activity Change 10 μM (CDK5/p25): –8% | % Activity Change 50 μM (CDK5/p25): –22% | CDK5/p25 phosphotransferase activity inhibited by % compared to control (CDK5/p25; peptide 100 μM): 46% | % Activity Change 100 μM (CDK5/p25; peptide 100 μM): –46% | % Activity Change 250 μM (CDK5/p25; peptide 250 μM): –73% | % Activity Change 500 μM (CDK5/p25): –85% | IC50 (CDK5/p35): 83 µM | % Activity Change 1 μM (CDK5/p35): –3% | % Activity Change 10 μM (CDK5/p35): –14% | % Activity Change 50 μM (CDK5/p35): –35% | CDK5/p35 phosphotransferase activity inhibited by % compared to control (CDK5/p35; peptide 100 μM): 57% | % Activity Change 100 μM (CDK5/p35; peptide 100 μM): –57% | % Activity Change 250 μM (CDK5/p35; peptide 250 μM): –73% | % Activity Change 500 μM (CDK5/p35): –84% | % Activity Change 1 μM (GSK3β; duplicate): –1% | % Activity Change 10 μM (GSK3β; duplicate): 3% | % Activity Change 50 μM (GSK3β; duplicate): 6% | GSK3β phosphotransferase activity activated by % compared to control (GSK3β): 40% | % Activity Change 500 μM (GSK3β; duplicate): 40%

CC[C@H](C)[C@H](NC(=O)[C@H](CCC(N)=O)NC(=O)[C@H](CC(C)C)NC(=O)[C@H](CCSC)NC(=O)[C@H](CCCCN)NC(=O)[C@H](CO)NC(=O)[C@H](CO)NC(=O)[C@H](CCSC)NC(=O)[C@H](CC(C)C)NC(=O)[C@H](CC(N)=O)NC(=O)[C@@H](NC(=O)[C@@H](NC(=O)[C@H](CO)NC(=O)[C@H](CC(C)C)NC(=O)[C@H](CS)NC(=O)[C@H](CCCNC(=N)N)NC(=O)[C@H](CC(=O)O)NC(=O)[C@H](Cc1c[nH]c2ccccc12)NC(=O)[C@H](Cc1ccccc1)NC(=O)[C@H](C)NC(=O)[C@H](CCC(=O)O)NC(=O)[C@@H](N)CCCCN)C(C)C)[C@@H](C)CC)C(=O)N[C@@H](CC(N)=O)C(=O)N[C@@H](C)C(=O)O [p5-WT] (H-KEAFWDRCLSVINLMSSKMLQINA-OH)
% Activity Change 1 μM (ERK1; duplicate): 0% | % Activity Change 10 μM (ERK1; duplicate): 0% | % Activity Change 50 μM (ERK1; duplicate): –3% | % Activity Change 100 μM (ERK1; peptide 100 μM, duplicate): –6% | ERK1 activity inhibited by % compared to control (ERK1): 25% | % Activity Change 500 μM (ERK1; duplicate): –25% | IC50 (CDK5/p25): 169 µM | % CFC (percent change from control) (CDK5/p25; 79-peptide scan, relative to p5-WT peptide (#1), negative = greater inhibition): 0% | % Activity Change 1 μM (CDK5/p25): 0% | % Activity Change 10 μM (CDK5/p25): –13% | % Activity Change 50 μM (CDK5/p25): –20% | % Activity Change 100 μM (CDK5/p25; peptide 100 μM): –41% | CDK5/p25 phosphotransferase activity inhibited by % compared to control (CDK5/p25; peptide 250 μM): 59% | % Activity Change 250 μM (CDK5/p25; peptide 250 μM): –59% | % Activity Change 500 μM (CDK5/p25): –72% | IC50 (CDK5/p35): 217 µM | % Activity Change 1 μM (CDK5/p35): 2% | % Activity Change 10 μM (CDK5/p35): –2% | % Activity Change 50 μM (CDK5/p35): –10% | % Activity Change 100 μM (CDK5/p35; peptide 100 μM): –29% | CDK5/p35 activity inhibited by % compared to control (CDK5/p35; peptide 250 μM): 53% | % Activity Change 250 μM (CDK5/p35; peptide 250 μM): –53% | % Activity Change 500 μM (CDK5/p35): –76% | % Activity Change 1 μM (GSK3β; duplicate): –3% | % Activity Change 10 μM (GSK3β; duplicate): –1% | % Activity Change 50 μM (GSK3β; duplicate): 0% | % Activity Change 100 μM (GSK3β; peptide 100 μM, duplicate): 8% | GSK3β phosphotransferase activity activated by % compared to control (GSK3β): 24% | % Activity Change 500 μM (GSK3β; duplicate): 24%

— publication PMC4927891 (Journal of Alzheimer's Disease, 2015)
